From PMC12238405 (Communications Biology, 2025)
“Also recorded” adds a separate entry of the source. Where two headings read alike, the source gives them in different places.

Experiments:
[1] = system: L. infantum chagasi (MHOM/BR/1972/BH46); assay: In vivo L. infantum chagasi chronic hamster model, parasite load by qPCR; set-up: species or system golden hamsters (Mesocricetus auratus); conditions: for average number of amastigotes in the liver / average number of amastigotes in the spleen: group average
[2] = system: cytokines IL-10, IL-4, TGFβ, IFN-γ, IL-17 and TNFα; assay: Relative expression of cytokines by qPCR in hamster spleen and liver; assay type: in vivo, golden hamsters (Mesocricetus auratus); conditions: for TGF-β expression: compared to untreated (UTG)
Method in brief: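 Hamsters in chronic infection (~60 days) treated 10 consecutive days: vehicle (0.5% carboxymethyl cellulose, oral), GLU 50 mg/kg/day ip, or test compound. Spleen/liver RNA reverse-transcribed; TaqMan qPCR normalized to hamster microglobulin at equal cDNA input; water as negative control. Cycling: 50 °C 2 min, 95 °C 10 min, 40 × (95 °C 15 s, 60 °C 1 min).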

[3] = system: L. donovani MHOM/SD/62/1S-CL2D, LdBOB intracellular amastigotes; assay: L. donovani MHOM/SD/62/1S-CL2D, LdBOB intracellular amastigote assay; assay type: cell-based, Leishmania donovani; conditions: for IC50: Leishmania donovani, 72 h, read-out: IC50 (µM) [mean ± SD]; for fold difference in activity between L. donovani DD8 and LdBOB: intracellular amastigote 72 h assay; for Selectivity THP-1 cells: vs L. donovani LdBOB intracellular amastigotes, 72 h incubation
[4] = system: L. donovani DD8 promastigotes; assay: Selection of resistant parasites under increasing drug pressure; assay type: cell-based, Leishmania donovani
Method in brief: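 DD8 promastigotes were cultured under gradually increasing concentrations of each drug, starting at a sublethal level, to select resistant strains. Resistance was confirmed with the promastigote viability assay.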

[5] = system: L. donovani DD8 intracellular amastigotes; assay: Time to kill assay; assay type: cell-based; conditions: Leishmania donovani, 24 h, read-out: IC50, time to kill, intracellular amastigotes
Method in brief: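 Intracellular L. donovani amastigotes were exposed to test compound for 24, 48 or 72 h, with amphotericin B and miltefosine as reference drugs. A 14-point concentration–response series started at 40 µM, and an IC50 was derived for each exposure time. Other conditions followed the paper's intracellular amastigote assay.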

HEK-293 cells = assay: HEK-293 resazurin viability assay; assay type: cell-based, human; conditions: vs L. donovani DD8 intracellular amastigotes, 96 h incubation
[6] = system: miltefosine resistant L. donovani DD8 intracellular amastigotes; assay: Activity on miltefosine resistant parasites, intracellular amastigote assay; assay type: cell-based, Leishmania donovani
Method in brief: (§1)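 Drug-selected resistant DD8 promastigotes were used to infect PMA-differentiated THP-1 cells. Test compound activity was assessed in the intracellular amastigote assay and compared with the wild-type strain.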

[7] = system: miltefosine resistant L. donovani DD8 promastigotes; assay: Activity on miltefosine resistant parasites, promastigote assay; assay type: cell-based, Leishmania donovani
Method in brief: (§2)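 Resistant DD8 promastigote lines were raised by culture under gradually increasing drug concentrations, starting sublethal. Resistant clones were then tested alongside the wild-type strain in the resazurin promastigote viability assay.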

THP-1 cells = assay: Macrophage; assay type: cell-based, human; conditions: vs L. donovani DD8 intracellular amastigotes
[8] = system: L. donovani DD8 promastigotes; assay: Time to kill assay; assay type: cell-based; conditions: Leishmania donovani, read-out: IC50, time to kill, promastigotes
Method in brief: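 Time-kill: DD8 promastigotes exposed to test compound for 24, 48, 72 or 96 h in the promastigote viability assay. 14-point concentration series from 40 µM top; IC50 calculated at each exposure time.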

[9] = system: amphotericin B resistant L. donovani DD8 promastigotes; assay: Activity on amphotericin B resistant parasites, promastigote assay; assay type: cell-based, Leishmania donovani
Method in brief: as §2

[10] = system: L. donovani DD8 promastigotes; assay: Determination of the cidal action of compounds; assay type: cell-based, Leishmania donovani; conditions: after 24 h incubation
Method in brief: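 DD8 promastigotes from two cultures in separate M199 media (N = 2) seeded at 5 × 10^5 parasites/mL. Test compound added; cell numbers counted at each time point. Absence of cells at a concentration was scored as cidal.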

[11] = system: L. donovani MHOM/IN/80/DD8 intracellular amastigotes; assay: L. donovani MHOM/IN/80/DD8 intracellular amastigote assay; assay type: cell-based, Leishmania donovani; conditions: for IC50: Leishmania donovani, THP-1, 96 h, read-out: IC50 (µM) [mean ± SD]
Method in brief: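 THP-1 cells: 12,500/well, 25 ng/mL PMA, 24 h at 37 °C. PMA washed off; cells rested 48 h. Infected with metacyclic promastigotes from 7-day culture (host:parasite 1:2.5) for 24 h, then free parasites washed off. Test compound 80–0.004 μM (0.4% DMSO), 96 h. PFA fixation, SYBR green/CellMask stain. Infected cells normalized to 1 μM amphotericin B and 0.4% DMSO. Sigmoidal IC50, two independent experiments.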

[12] = system: amphotericin B resistant L. donovani DD8 intracellular amastigotes; assay: Activity on amphotericin B resistant parasites, intracellular amastigote assay; assay type: cell-based, Leishmania donovani
Method in brief: as §1

[13] = system: L. infantum chagasi (MHOM/BR/1972/BH46); assay: Histopathological analysis of hamster liver and spleen; assay type: in vivo, golden hamsters (Mesocricetus auratus); conditions: infected hamsters, 10 mg/kg/day oral
[14] = system: L. tropica, L. aethiopica, L. mexicana, L. panamensis and L. donovani; conditions: read-out: EC50 values obtained for miltefosine; varied between species; cited from earlier work
L. donovani = conditions: read-out: mean IC50; L. donovani DD8; cited from earlier work
[15] = system: Leishmania donovani promastigotes; conditions: cited from earlier work
[16] = Distribution coefficient estimation using chromatography; assay type: physicochemical; conditions: pH 7.4
Method in brief: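 LogD estimated at pH 7.4 by gradient HPLC, correlating retention against standards of known partition coefficient.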

[17] = BZ1, BZ1-I 10 mg/kg/day oral, GLU 50 mg/kg/day i.p.
[18] = BZ1, BZ1-I 10 mg/kg/day oral, GLU 50 mg/kg/day i.p., 10 days
[19] = L. donovani DD8 intracellular amastigote assay (96 h)

| Molecule | parasite burden reduction in spleen [1, 17] [%] | average number of amastigotes in the liver [1, 18] [g⁻¹] | average number of amastigotes in the spleen [1, 18] [g⁻¹] | IC50 [3] [µM] | fold difference in activity between L. donovani DD8 and LdBOB [3] [fold] | Selectivity THP-1 cells [3] | Selectivity HEK-293 cells (HEK-293 cells) | activity against miltefosine resistant strain compared to wild-type [6] | activity against miltefosine resistant strain compared to wild-type [7] | Selectivity THP-1 cells (THP-1 cells; 72 h incubation) | Selectivity THP-1 cells (THP-1 cells; 96 h incubation) | TGF-β expression [2] | IC50 ([8]; 24 h) [nM] | IC50 ([8]; 48 h) [nM] | activity against amphotericin B resistant strain compared to wild-type [9] | concentration at which no viable promastigotes were observed [10] [µM] | IC50 [11] [µM] | activity against amphotericin B resistant strain compared to wild-type [12] | histopathological findings, liver [13] | concentration withstood by resistant clones ([4]; after 428 days) [µM] | also measured |
| --- | --- | --- | --- | --- | --- | --- | --- | --- | --- | --- | --- | --- | --- | --- | --- | --- | --- | --- | --- | --- | --- |
| Meglumine Antimoniate [reference compound] | 99.21 | 2530 | 12200 |  |  |  |  |  |  |  |  |  |  |  |  |  |  |  |  |  | parasite burden reduction in liver [1, 17]: 98.79%; INF-γ expression ([2]; spleen samples): significant difference; also recorded: increased INF-γ (Th1) expression |
| c1ccc(Oc2ccc(Nc3c4c(nc5ccccc35)CCC4)cc2)cc1 [BZ1-I, N-(4-phenoxyphenyl)-1H,2H,3H-cyclopenta[b]quinolin-9-amine] | 99.95 | 120 | 162 | 4.26 ± 0.24 | 10 | >11.49 | >24.11 | no significant difference | no significant difference | >44.44 | >49.12 | decreased expression of TGF-β | 3080 ± 1110 | 690 ± 350 | no significant difference | 1.66 | 0.4 ± 0.38 | no significant difference | mild inflammatory infiltrate in the portal space and nodules in the parenchyma with the presence of giant cells |  | concentration withstood by resistant clones ([4]; after 210 days): 5.5 µM; IC50 [5]: 4840 ± 830 nM; fold greater activity compared to the GLU treatment group ([1]; 10 mg/kg/day oral vs GLU 50 mg/kg/day i.p.): ~ 21 fold; histopathological findings, spleen [13]: evident increase in macrophages in the red pulp with the formation of nodules |
| CCCCCCCCCCCCCCCCOP(=O)([O-])OCC[N+](C)(C)C [Miltefosine, miltefosine, reference compound] |  |  |  |  |  |  | 15.66 |  |  |  | >7.87 |  |  |  |  | 6.66 | 2.54 ± 0.57 |  |  | 40 | Selectivity THP-1 cells (THP-1 cells; 96 h incubation, listed as miltefosine): 7.87; EC50 [14]: 2630 to 10600 nM |
| NC[C@@H]1O[C@H](O[C@H]2[C@@H](O)[C@H](O[C@@H]3[C@@H](O)[C@H](N)C[C@H](N)[C@H]3O[C@H]3O[C@H](CO)[C@@H](O)[C@H](O)[C@H]3N)O[C@@H]2CO)[C@H](N)[C@@H](O)[C@@H]1O [Paromomycin] |  |  |  |  |  |  |  |  |  |  |  |  |  |  |  |  |  |  |  |  | IC50 (L. donovani): 158000 to 166000 nM |
| C[C@@H]1[C@H](O)[C@@H](C)/C=C/C=C/C=C/C=C/C=C/C=C/C=C/[C@H](O[C@@H]2O[C@H](C)[C@@H](O)[C@H](N)[C@@H]2O)C[C@@H]2O[C@](O)(C[C@@H](O)C[C@@H](O)[C@H](O)CC[C@@H](O)C[C@@H](O)CC(=O)O[C@H]1C)C[C@H](O)[C@H]2C(=O)O [Amphotericin B, reference compound] |  |  |  |  |  |  |  |  |  |  | 10.24 |  |  |  |  | 0.33 | 0.2 ± 0.02 |  |  | 0.42 | resistance generated [15]: 20 fold |
| CCOc1ccc(Nc2c3c(nc4ccccc24)CCC3)cc1 [BZ1, N-(4-Ethoxyphenyl)-2,3-dihydro-1H-cyclopenta[b]quinolin-9-amine] | 98.56 | 3020 | 25400 | 4.4 ± 0.12 | 5 | >11.76 | > 33 | no significant difference | no significant difference | >25.64 | >33.89 | significantly downregulated; also recorded: decreased expression of TGF-β | 4310 ± 220 | 2370 ± 740 | no significant difference | 6.66 | 0.59 ± 0.13 | no significant difference | inflammatory nodules in the hepatic parenchyma, lymph histiocytic inflammatory infiltrate in the portal space forming nodules | 11 | in vivo toxicity in the hamster VL model ([1]; 10 mg/kg/day oral, 10 days): does not exhibit in vivo toxicity; TNF-α expression ([2]; compared to GLU and untreated, liver and spleen samples): significant downregulation; IL-4 expression ([2]; compared to untreated, spleen and liver samples): significantly downregulated; IL-17 expression ([2]; liver samples, compared to GLU): significant downregulation; fold greater activity than miltefosine [11, 19]: 5 fold; fold lower in vitro activity than amphotericin B [11, 19]: ~ 3 fold; chromatographic logD [16]: 5; histopathological findings, spleen [13]: increase of macrophages in the red pulp forming nodular aggregates and granulomas |
